Measured values from ChEMBL document CHEMBL1151950, “Antioxidant phenylethanoid glycosides and a neolignan from Jacaranda caucana” (J Nat Prod, 2009).

Legend:
[1] = Antioxidant activity assessed as protection against peroxyl radical-induced alkaline phosphatase activity loss by microplate assay; format: functional
Outline: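 Pure compounds were tested in the microplate alkaline phosphatase (ALP) oxidation-protection assay. The reported value is EC50, the antioxidant concentration that protects ALP by 50% from peroxyl radical-induced loss of activity.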

[2] = DPPH radical scavenging activity assessed as ratio of antioxidant concentration to drug level causing 50% decrease in DPPH level at steady state by microplate assay

## C[C@@H]1O[C@@H](O[C@@H]2[C@@H](O)[C@H](OCCc3ccc(O)c(O)c3)O[C@H](COC(=O)C[C@]3(O)CC[C@@H](O)CC3)[C@H]2OC(=O)/C=C/c2ccc(O)c(O)c2)[C@H](O)[C@H](O)[C@H]1O
[1]
  EC50: 1.27 µM
[2]
  Ratio: 0.098

## C[C@@H]1O[C@@H](O[C@@H]2[C@@H](O)[C@H](OCCc3ccc(O)c(O)c3)O[C@H](COC(=O)CC3(O)CCC(=O)CC3)[C@H]2OC(=O)/C=C/c2ccc(O)c(O)c2)[C@H](O)[C@H](O)[C@H]1O
[1]
  EC50: 1.27 µM
[2]
  Ratio: 0.079

## COc1cc([C@H]2Oc3c(OC)cc([C@@H](O)[C@@H](O)CO)cc3[C@@H]2CO)ccc1O[C@@H]1O[C@@H](C)[C@H](O)[C@@H](O)[C@H]1O
[1]
  EC50: 9.07 µM
[2]
  Ratio: 1.84

## C[C@@H]1O[C@@H](O[C@@H]2[C@@H](O)[C@H](OCCc3ccc(O)c(O)c3)O[C@H](CO)[C@H]2OC(=O)/C=C/c2ccc(O)c(O)c2)[C@H](O)[C@H](O)[C@H]1O [ACETOSIDE]
[1]
  EC50: 1.04 µM
[2]
  Ratio: 0.078

## C[C@@H]1O[C@@H](O[C@@H]2[C@@H](O)[C@H](OCCc3ccc(O)c(O)c3)O[C@H](COC(=O)/C=C/c3ccc(O)c(O)c3)[C@H]2O)[C@H](O)[C@H](O)[C@H]1O [ISOACTEOSIDE]
[1]
  EC50: 1.2 µM
[2]
  Ratio: 0.07

## COc1ccc(CCO[C@@H]2O[C@H](CO)[C@@H](OC(=O)/C=C/c3ccc(O)c(O)c3)[C@H](O[C@@H]3O[C@@H](C)[C@H](O)[C@@H](O)[C@H]3O)[C@H]2O)cc1O [JIONOSIDE D]
[1]
  EC50: 1.1 µM
[2]
  Ratio: 0.17

## COc1ccc(CCO[C@@H]2O[C@H](CO)[C@@H](OC(=O)/C=C/c3ccc(O)c(OC)c3)[C@H](O[C@@H]3O[C@@H](C)[C@H](O)[C@@H](O)[C@H]3O)[C@H]2O)cc1O [MARTYNOSIDE A]
[1]
  EC50: 2.42 µM
[2]
  Ratio: 0.38

## O=C(O)c1ccc(O)c(O)c1 [PROTOCATECHUIC ACID]
[1]
  EC50: 2.56 µM
[2]
  Ratio: 0.23

## O=c1c(O)c(-c2ccc(O)c(O)c2)oc2cc(O)cc(O)c12 [QUERCETIN]
[1]
  EC50: 1 µM
[2]
  Ratio: 0.09
